Results as given in ChEMBL document CHEMBL2034893, “Selective inhibition of human type-5 17β-hydroxysteroid dehydrogenase (AKR1C3) by baccharin, a component of Brazilian propolis” (J Nat Prod, 2012).
Each block holds one molecule with its values, some of them ahead of it. Active and inactive are the calls of the source. The rule behind the calls is not given here.

How the values were obtained:
[1] = molecular target: T1, Aldo-keto reductase family 1 member C3 (Homo sapiens, UniProt P42330); test: Inhibition of human recombinant AKR1C3 expressed in Escherichia coli JM109 cells using S-tetralol as substrate at 100 uM by fluorometry
T1 sequence (P42330 whole entry): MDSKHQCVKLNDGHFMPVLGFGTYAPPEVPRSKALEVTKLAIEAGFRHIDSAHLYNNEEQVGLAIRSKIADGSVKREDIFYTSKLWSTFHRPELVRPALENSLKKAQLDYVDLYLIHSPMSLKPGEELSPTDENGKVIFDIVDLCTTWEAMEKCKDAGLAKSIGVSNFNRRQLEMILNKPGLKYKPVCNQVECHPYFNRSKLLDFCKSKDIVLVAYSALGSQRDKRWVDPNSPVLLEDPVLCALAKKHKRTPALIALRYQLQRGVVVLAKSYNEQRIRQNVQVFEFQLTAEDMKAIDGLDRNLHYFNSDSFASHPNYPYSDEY

[2] = molecular target: T1, Aldo-keto reductase family 1 member C3; test: Inhibition of human AKR1C3 using S-(+)-1,2,3,4-tetrahydro-1-naphthol as substrate
Summary of the method: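 Recombinant human AKR1C3, purified to homogeneity. NADP+-linked S-tetralol oxidation at 25 °C in 0.1 M potassium phosphate pH 7.4 with 0.25 mM NADP+ and 1 mM S-tetralol. Rate followed by NADPH fluorescence (excitation 340 nm, emission 455 nm). IC50 given as mean ± SD of at least three determinations.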

[3] = test system: PC-3; test: Growth inhibition of human PC3 cells at 50 uM after 72 hrs by MTT assay relative to untreated control; type: functional; settings: PC-3, 72 h, read-out: GI
[4] = test system: PC-3; test: Growth inhibition of human PC3 cells overexpressing AKR1C3 at 50 uM after 72 hrs by MTT assay relative to untreated control; type: functional; settings: PC-3, 72 h, read-out: GI
[5] = molecular target: T2, Aldo-keto reductase family 1 member C1 (Homo sapiens, UniProt Q04828); test: Inhibition of human recombinant GST-tagged AKR1C1 expressed in Escherichia coli using S-tetralol as substrate by fluorometry
T2 sequence (Q04828 whole entry): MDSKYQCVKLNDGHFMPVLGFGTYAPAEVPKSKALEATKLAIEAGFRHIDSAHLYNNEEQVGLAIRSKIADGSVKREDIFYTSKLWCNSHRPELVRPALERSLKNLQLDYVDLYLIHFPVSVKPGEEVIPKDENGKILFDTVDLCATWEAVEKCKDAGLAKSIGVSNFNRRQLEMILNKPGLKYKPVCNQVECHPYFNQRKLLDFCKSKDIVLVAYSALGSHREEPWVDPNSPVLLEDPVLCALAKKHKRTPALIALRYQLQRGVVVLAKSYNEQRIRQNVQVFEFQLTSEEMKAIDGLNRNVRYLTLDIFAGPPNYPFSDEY
Summary of the method: (§1)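 Purified recombinant enzyme was assayed at 25 °C in 0.1 M potassium phosphate, pH 7.4, with 0.25 mM NADP+ and S-tetralol (0.1 mM for AKR1C1, 1 mM for AKR1C4). The rate of NADPH fluorescence increase was read at ex 340/em 455 nm. IC50 is the mean ± SD of at least three determinations.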

[6] = molecular target: Aldo-keto reductase family 1 member C4 (Homo sapiens, UniProt P17516); test: Inhibition of human recombinant GST-tagged AKR1C4 expressed in Escherichia coli using S-tetralol as substrate by fluorometry; summary of the method: as §1
Sequence of Aldo-keto reductase family 1 member C4 (P17516 whole entry): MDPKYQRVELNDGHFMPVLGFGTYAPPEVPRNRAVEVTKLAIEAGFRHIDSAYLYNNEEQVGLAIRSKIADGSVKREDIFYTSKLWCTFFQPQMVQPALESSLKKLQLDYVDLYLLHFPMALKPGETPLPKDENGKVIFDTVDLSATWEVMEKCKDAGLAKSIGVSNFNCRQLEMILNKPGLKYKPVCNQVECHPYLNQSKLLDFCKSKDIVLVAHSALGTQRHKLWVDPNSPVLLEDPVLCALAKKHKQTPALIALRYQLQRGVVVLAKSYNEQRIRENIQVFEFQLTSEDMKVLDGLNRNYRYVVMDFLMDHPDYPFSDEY

[7] = molecular target: Aldo-keto reductase family 1 member C2 (Homo sapiens, UniProt P52895); test: Inhibition of human recombinant AKR1C2 expressed in Escherichia coli using S-tetralol as substrate by fluorometry
Sequence of Aldo-keto reductase family 1 member C2 (P52895 whole entry): as the sequence (Q04828 whole entry) above, with T38V, R47H, L54V, C87S, V151M, R170H, Q172L counted along it

[8] = molecular target: T2, Aldo-keto reductase family 1 member C1; test: Inhibition of AKR1C1-mediated progesterone reduction in human A549 cells at 0.2 to 5 uM incubated for 2 hrs prior to substrate addition measured after 6 hrs by LC/MS analysis; type: cell-based
Summary of the method: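 A549 cells were grown in DMEM with 10% FBS at 37 °C under 5% CO2. They were pretreated 2 h with inhibitor in serum-free medium, then given 30 μM progesterone for 6 h. Medium steroids were extracted twice with ethyl acetate. Progesterone and 20α-hydroxyprogesterone were quantified by LC/MS (chiral column, total-ion monitoring). Percent inhibition of reduction is the mean of two independent experiments.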

[9] = molecular target: T1, Aldo-keto reductase family 1 member C3; test: Inhibition of human recombinant AKR1C3 expressed in Escherichia coli JM109 cells using S-tetralol as substrate by fluorometry
[10] = molecular target: T1, Aldo-keto reductase family 1 member C3; test: Noncompetitive inhibition of human recombinant AKR1C3 expressed in Escherichia coli JM109 cells using S-tetralol as substrate by fluorometry in presence of NADP+
[11] = molecular target: T1, Aldo-keto reductase family 1 member C3; test: Competitive inhibition of human recombinant AKR1C3 expressed in Escherichia coli JM109 cells using S-tetralol as substrate by fluorometry
Summary of the method: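 Recombinant enzymes (wild-type or mutant) were expressed in E. coli JM109 and purified to homogeneity. Activity was NADP+-linked S-tetralol oxidation at 25 °C in 0.1 M potassium phosphate, pH 7.4, with saturating 0.25 mM NADP+ and five S-tetralol levels (0.33−2 mM). NADPH fluorescence was read at ex 340/em 455 nm. Ki is the mean ± SD of at least three determinations.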

inhibition [1]: 22%
Structure (SMILES): O=C(O)/C=C/c1ccc(O)cc1

Ki [2]: 0.008 µM
Structure (SMILES): Cc1c(Cl)cccc1Nc1ccccc1C(=O)O [TOLFENAMIC ACID]

IC50 [5]: 130 µM
IC50 [6]: 54 µM
IC50 [7]: 75 µM
Structure (SMILES): COc1ccc2c(c1)c(CC(=O)O)c(C)n2C(=O)c1ccc(Cl)cc1 [INDOMETHACIN]

The remaining lines, values behind:

Structure (SMILES): CC(C)=CCc1cc(/C=C/C(=O)O)ccc1OC(=O)CCc1ccccc1 [BACCHARIN]
inhibition of growth at 50 µM [3]: 35%
inhibition of growth at 50 µM [4]: 43%

Structure (SMILES): O=C(O)/C=C/c1ccc(O)c(O)c1
inhibition [1]: 36%

Structure (SMILES): O=C(O)c1cc(-c2ccccc2)cc(Br)c1O
inhibition [8]: Active

Structure (SMILES): CC(C)=CCc1cc(/C=C/C(=O)O)cc(CC=C(C)C)c1O [ARTEPILLIN]
IC50 [9]: 1 µM
Ki [10]: 0.68 µM
Ki [11]: 0.68 µM

Structure (SMILES): O=C(/C=C/c1ccc(O)c(O)c1)OCCc1ccccc1 [CAFFEIC ACID PHENETHYL ESTER]
IC50 [5]: 13 µM
IC50 [6]: 2.3 µM
IC50 [9]: 1.7 µM
IC50 [7]: 6 µM
